High-throughput results deposited in PubChem by several laboratories.
CSC inhib: cancer stem cell inhibition; cancer stem cell-like cells viability, luminescence; AID 2717; hit rate 1.1% among 300,000; inhibition, % at 7.5 µM; in the data active = inhibition above about 75%; tested in HMLE shEcad cells
T cruzi inh: T. cruzi replication inhibition. hit rate 1.4% among 300,000. T. cruzi beta-gal in NIH3T3, luminescence, 90 h. AID 1885. inhibition, % (no concentration beside the values);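 active = mean inhibition across valid replicates above about 55%, limit read from the data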;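 also: signal also drops with host cell toxicity which is not excluded here; 0% = plate median of DMSO wells and 100% = zero luminescence signal; higher percent means less beta-gal luminescence so fewer parasites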
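Read-out: Parasite load inhibition, % | Test system: Mouse NIH/3T3 fibroblasts infected with β-gal-expressing T. cruzi Tulahuen C4 | Amount: 5,000 cells/well | Medium: DMEM, 2% fetal bovine serum | Signal: GalScreen β-gal luminescence, detergent lysis, 60 min | Timing: 3 h attach, ≥90 h co-culture | Also added: Tulahuen C4 trypomastigotes, 5000/well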
GRIN3A LBD mod: modulators (binders) of human NR3A ligand-binding domain; NR3A LBD differential scanning fluorimetry, Tm shift; 0% = protein alone, 100% = glycine-bound protein; Tm shift relative to glycine control, % at 25 µM; hit rate 2.5% among 340,000; AID 1259313;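 active = melting temperature shift of at least 10% of the positive control shift, at one fixed dose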
PREPL inhibitor: inhibitors of human prolyl oligopeptidase-like enzyme PREPL | inhibition, % at 5.96 µM | recombinant PREPL, fluorescence polarization activity-based probe | Q4J6C6 | hit rate 0.68% among 320,000; in the data active = inhibition above about 43%;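 also: 0% = enzyme with DMSO and 100% = wells lacking enzyme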
Target sequence (Q4J6C6 whole entry, looked up): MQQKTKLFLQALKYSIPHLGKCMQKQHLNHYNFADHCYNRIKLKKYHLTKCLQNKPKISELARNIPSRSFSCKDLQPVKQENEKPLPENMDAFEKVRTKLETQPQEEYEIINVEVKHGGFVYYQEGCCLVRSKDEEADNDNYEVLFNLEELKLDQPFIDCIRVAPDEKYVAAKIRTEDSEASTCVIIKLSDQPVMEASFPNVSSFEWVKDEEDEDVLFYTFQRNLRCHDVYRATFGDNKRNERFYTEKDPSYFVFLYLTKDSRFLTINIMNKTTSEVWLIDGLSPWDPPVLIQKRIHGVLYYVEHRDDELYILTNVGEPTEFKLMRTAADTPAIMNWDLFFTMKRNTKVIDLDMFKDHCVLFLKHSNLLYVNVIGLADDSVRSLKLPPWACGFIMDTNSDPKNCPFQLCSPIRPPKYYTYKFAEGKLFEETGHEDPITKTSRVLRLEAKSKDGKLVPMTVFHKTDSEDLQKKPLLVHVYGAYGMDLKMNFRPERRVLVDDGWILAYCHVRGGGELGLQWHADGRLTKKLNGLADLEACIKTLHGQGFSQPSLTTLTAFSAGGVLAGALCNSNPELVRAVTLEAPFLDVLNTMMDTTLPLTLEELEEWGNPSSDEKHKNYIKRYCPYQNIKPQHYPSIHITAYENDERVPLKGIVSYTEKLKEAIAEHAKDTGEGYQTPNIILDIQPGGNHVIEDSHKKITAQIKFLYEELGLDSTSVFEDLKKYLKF
Beta cell apopt: blocks beta cell apoptosis; INS-1E cytokine-induced death, ATP luminescence, 48 h; percent of positive-control rescue, neutral wells zero; protection from apoptosis, % (no concentration beside the values); hit rate 0.8% among 300,000; AID 435005;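 active = Every replicate reaches about 75%, or at least half do and their mean reaches it too, limit read from the data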;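 also: 0% = cytokine-treated negative control wells and 100% = positive control rescue; higher means more ATP so stronger rescue from cytokine killing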
CHOP inhibitor: inhibitors of CHOP induction in ER stress response | CHO-K1 CHOP-promoter luciferase, tunicamycin-induced, 15-18 h | inhibition, % at 10 µM | hit rate 3.8% among 220,000 | AID 2732;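 active = compounds that reduced the stress-induced luciferase reporter signal by more than about 70% of percent inhibition, limit read from the data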;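 also: 0% = tunicamycin plus vehicle and 100% = wells without tunicamycin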
Numbers without * were called inactive. Rows were chosen to be rich in hits. Some 6.7% of all compounds tested hit in one or more screens of this group.

O=C(NC1CCCC1)C1CCN(c2cnccn2)CC1 was read as CSC inhib -2, T cruzi inh 15, GRIN3A LBD mod -1, PREPL inhibitor 9, Beta cell apopt -2 and CHOP inhibitor -5.
For CCn1ccc(C(=O)Nc2ccc3c(c2)CCC3)n1 the results were CSC inhib 5, T cruzi inh -2, GRIN3A LBD mod 2, PREPL inhibitor 5 and Beta cell apopt 0.
`COc1ccc(OC)c(/C=C/c2ccc3cccc(O)c3n2)c1` gave CSC inhib 39, T cruzi inh 61*, PREPL inhibitor 23 and Beta cell apopt 38.
O=C(NC1CCN(S(=O)(=O)c2ccccc2C(F)(F)F)CC1)c1ccco1 was read as CSC inhib 18, T cruzi inh 4, GRIN3A LBD mod -2, PREPL inhibitor 3 and Beta cell apopt -1.
For CCN(CC(=O)Nc1ccccc1C(F)(F)F)C(=O)c1ccccc1OCc1ccc(F)cc1 the results were GRIN3A LBD mod 0.
For O=C1CC(c2ccccc2)CC(O)=C1C=NCCN1CCNCC1 (configuration not stated) the results were CSC inhib -18, T cruzi inh -6, GRIN3A LBD mod 0, PREPL inhibitor 12, Beta cell apopt -4 and CHOP inhibitor 95*.
CN(Cc1ccc(Cl)s1)C(=O)CCl was read as CSC inhib 5, T cruzi inh 59*, GRIN3A LBD mod -1, PREPL inhibitor 9, Beta cell apopt -8 and CHOP inhibitor 105*.
Screening COc1ccc(S(=O)(=O)N2CCOC2CNC(=O)C(=O)NCCc2c[nH]c3ccccc23)cc1C (configuration not stated) returned CSC inhib 28, T cruzi inh -16, GRIN3A LBD mod -5, PREPL inhibitor 3, Beta cell apopt -10 and CHOP inhibitor 32.
For Cc1cccc(Cn2ncc(Cl)c(Cl)c2=O)c1 the results were CSC inhib -11, T cruzi inh -21, GRIN3A LBD mod 1, PREPL inhibitor 5, Beta cell apopt -14 and CHOP inhibitor -99.
CCOC(=O)c1c(NC(=O)COC(=O)Cn2c(C)nc3ccccc32)sc2c1CCCC2 was read as CSC inhib 7, T cruzi inh 10, GRIN3A LBD mod -12, PREPL inhibitor -6, Beta cell apopt -3 and CHOP inhibitor 74*.
`CCc1noc(C)c1C(=O)Nc1cc(S(=O)(=O)N2CCOCC2)ccc1OC(C)C` gave T cruzi inh 3, GRIN3A LBD mod 3, PREPL inhibitor 0 and Beta cell apopt 1.
Screening CCN(CC)C(=O)[C@H]1CC(CC(=O)NC(C)(C)C)C(=O)N2CCc3c([nH]c4ccccc34)[C@]12C (some centres not stated) returned CSC inhib -15, GRIN3A LBD mod 1, PREPL inhibitor 13 and Beta cell apopt -3.
COc1cnc(-c2ccccn2)nc1N(C)C was read as CSC inhib 45, T cruzi inh 48, GRIN3A LBD mod 0, PREPL inhibitor 0, Beta cell apopt 81* and CHOP inhibitor 51.
NS(=O)(=O)c1ccc(CCNC(=S)Nc2ccccc2)cc1 was read as CSC inhib -41, T cruzi inh -30, GRIN3A LBD mod -13, PREPL inhibitor 7, Beta cell apopt 4 and CHOP inhibitor 18.
For O=C(COc1ccc(-c2ccccc2)cc1)N1CCN(S(=O)(=O)Cc2ccccc2)CC1 the results were CSC inhib 52, T cruzi inh 29, GRIN3A LBD mod -4, PREPL inhibitor 17, Beta cell apopt 1 and CHOP inhibitor 34.
For CCCN(S(=O)(=O)c1ccccc1F)S(=O)(=O)c1ccccc1Br the results were CSC inhib 1, T cruzi inh 25, GRIN3A LBD mod -18, PREPL inhibitor -9 and Beta cell apopt 0.
CC(=O)n1c2c(c3ccccc31)OC(N)=C(C#N)C2c1cccc(Cl)c1Cl (configuration not stated) was read as CSC inhib 76*, T cruzi inh -5, GRIN3A LBD mod 13*, PREPL inhibitor -5, Beta cell apopt 15 and CHOP inhibitor 0.
Screening Oc1ccccc1-c1nnc(-c2ccc(C(F)(F)F)cc2)o1 returned CSC inhib 36, T cruzi inh -8, GRIN3A LBD mod 1, PREPL inhibitor 3, Beta cell apopt -6 and CHOP inhibitor 60.
`C[C@@H]1CC=C[C@H]2[C@H]1C(=O)N(Cc1ccccc1)[C@H]2c1ccc(Br)cc1F` gave CSC inhib 31, T cruzi inh 18, GRIN3A LBD mod -2, PREPL inhibitor -8, Beta cell apopt -3 and CHOP inhibitor 49.
For O=C(Cn1cnc2c(NC(=O)OCc3ccccc3)ncnc21)NCCN1CCOCC1 the results were CSC inhib -5, GRIN3A LBD mod -1, PREPL inhibitor 36 and Beta cell apopt -5.
Screening Cc1ccc(OCCNC(=O)CCNC(=O)c2ccc(Cl)cc2)cc1 returned GRIN3A LBD mod -2, PREPL inhibitor -16 and Beta cell apopt -3.
Screening CNc1nc2ccccc2n1/N=C/c1cccc(OC)c1OC returned CSC inhib 7, T cruzi inh -15, GRIN3A LBD mod 32*, PREPL inhibitor 7, Beta cell apopt 1 and CHOP inhibitor 10.
For Cc1onc(-c2ccccc2)c1C(=O)NNC(=S)NC(=O)c1ccc(Cl)cc1Cl the results were CSC inhib -1, T cruzi inh -33, GRIN3A LBD mod -8, PREPL inhibitor -8, Beta cell apopt -5 and CHOP inhibitor 86*.
CN(C)CCCn1c2c(c(SCC(=O)Nc3cccc4ccccc34)nc1=O)CCC2 was read as CSC inhib -10, T cruzi inh 57*, PREPL inhibitor 33 and Beta cell apopt -11.
Screening Cc1ccc(NC(=O)Cn2c(O)c(N=NC(=O)c3ccncc3)c3ccccc32)cc1 returned CSC inhib -12, T cruzi inh 12, GRIN3A LBD mod 0, PREPL inhibitor 0, Beta cell apopt -3 and CHOP inhibitor 52.
Cc1ccc2c(c1)N=C(c1ccc(Cl)cc1)CO2 was read as CSC inhib 7, T cruzi inh -19, GRIN3A LBD mod -8, PREPL inhibitor -1 and CHOP inhibitor 71*.
Screening O=[N+]([O-])c1nn(-c2ccc3c(c2)OCCO3)n(O)c1=Nc1ccc(Cl)cc1 returned CSC inhib 18, T cruzi inh 55*, GRIN3A LBD mod -3, PREPL inhibitor 18, Beta cell apopt -6 and CHOP inhibitor 50.
O=C(Cn1c(/C=C/c2ccccc2)nc2ccccc21)Nc1ccc(F)cc1 was read as CSC inhib -2, T cruzi inh 20, GRIN3A LBD mod 14*, PREPL inhibitor 30, Beta cell apopt 0 and CHOP inhibitor 31.
